Assay outcomes deposited in PubChem by several laboratories.
The list is not random: actives were taken first. Their share in the collection is about 1.7%.
PLC-gamma1 inh: PLC-gamma1 enzyme inhibitors, primary screen, biochemical, fluorescence, purified enzyme | 1-phosphatidylinositol 4,5-bisphosphate phosphodiesterase gamma-1 (Homo sapiens), P19174 | fluorogenic substrate | inhibition, % at 12.2 µM | hit rate 0.84% among 370,000 | AID 720700, 2013; in the data active = inhibition above about 9.5%
PLC-beta3 inh: human PLC-beta3 inhibitors, primary screen, biochemical, fluorescence. 1-phosphatidylinositol 4,5-bisphosphate phosphodiesterase beta-3 (Homo sapiens), Q01970. hit rate 0.18% among 370,000. Purified PLC-beta3, fluorogenic substrate. inhibition, % at 12.2 µM; in the data active = inhibition above about 11%;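 also: 0% = median of compound wells on plate and 100% = full blocker control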
Target sequence (Q01970 whole entry, looked up): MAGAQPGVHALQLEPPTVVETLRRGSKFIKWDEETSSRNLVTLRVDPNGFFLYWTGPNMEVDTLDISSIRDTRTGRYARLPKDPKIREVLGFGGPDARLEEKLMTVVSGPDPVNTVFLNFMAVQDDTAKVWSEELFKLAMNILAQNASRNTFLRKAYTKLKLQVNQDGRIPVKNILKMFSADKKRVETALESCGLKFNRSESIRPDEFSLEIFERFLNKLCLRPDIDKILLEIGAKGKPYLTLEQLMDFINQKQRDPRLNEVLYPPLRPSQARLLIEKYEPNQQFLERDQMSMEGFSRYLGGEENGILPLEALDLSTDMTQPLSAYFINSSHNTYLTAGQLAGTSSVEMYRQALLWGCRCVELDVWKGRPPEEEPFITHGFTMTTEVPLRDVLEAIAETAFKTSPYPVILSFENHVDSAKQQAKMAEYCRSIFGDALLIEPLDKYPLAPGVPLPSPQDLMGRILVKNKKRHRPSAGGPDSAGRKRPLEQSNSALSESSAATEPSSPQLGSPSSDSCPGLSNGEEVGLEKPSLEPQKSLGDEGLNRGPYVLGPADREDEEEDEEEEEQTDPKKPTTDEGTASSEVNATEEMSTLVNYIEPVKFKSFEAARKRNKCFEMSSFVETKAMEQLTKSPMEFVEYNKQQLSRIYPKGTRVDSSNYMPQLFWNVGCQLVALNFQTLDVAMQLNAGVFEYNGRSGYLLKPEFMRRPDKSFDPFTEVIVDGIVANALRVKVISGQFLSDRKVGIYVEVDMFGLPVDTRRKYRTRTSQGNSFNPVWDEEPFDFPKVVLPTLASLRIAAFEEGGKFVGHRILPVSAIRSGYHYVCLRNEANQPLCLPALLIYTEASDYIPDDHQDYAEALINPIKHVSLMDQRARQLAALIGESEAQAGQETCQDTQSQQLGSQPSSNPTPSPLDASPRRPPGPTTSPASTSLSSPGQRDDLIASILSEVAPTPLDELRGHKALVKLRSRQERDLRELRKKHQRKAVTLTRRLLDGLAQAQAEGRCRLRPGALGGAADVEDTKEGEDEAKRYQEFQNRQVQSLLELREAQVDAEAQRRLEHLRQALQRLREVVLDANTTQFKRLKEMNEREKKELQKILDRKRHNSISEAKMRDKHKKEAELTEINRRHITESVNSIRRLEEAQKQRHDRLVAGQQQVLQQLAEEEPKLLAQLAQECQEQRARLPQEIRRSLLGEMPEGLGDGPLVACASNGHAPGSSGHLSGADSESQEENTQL
Rpn11 block: Rpn11 (PSMD14) deubiquitinase inhibitors, primary screen, biochemical, fluorescence polarization, uHTS; hit rate 0.59% among 360,000; human 26S proteasome, Ub4-pepOG fluorescence polarization; 20S core pre-blocked with epoxomicin; AID 588493, 2011; 26S proteasome non-ATPase regulatory subunit 14 (Homo sapiens), O00487; inhibition, % at 20 µM;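 active = inhibition at 20 µM, scaled to each plate's controls, above about 33%, limit read from the data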
UCH37 DUB inh: inhibitors of human UCH37 deubiquitinase, primary screen, biochemical, Ub-AMC cleavage, fluorescence. purified proteasome/UCH37. inhibition, % (test concentration not listed). hit rate 0.33% among 330,000;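 active = mean inhibition over replicate wells above about 20%, limit read from the data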;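 also: 0% = compound-free wells with enzyme and 100% = wells lacking proteasome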
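Material: human UCH37 enzyme supplied as purified proteasome complex. Measure: % inhibition of Ub-AMC cleavage fluorescence. Medium: pH 7.4 Tris-HCl (50 mM) with ovalbumin, ATP-MgCl2, DTT. Times: 30 min preincubation with enzyme, 25 min cleavage at room temperature. Detection: AMC fluorescence intensity at 355/460 nm.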
Rpn11 confirm: Rpn11 (PSMD14) deubiquitinase inhibitors, confirmation, biochemical, fluorescence polarization, single concentration; shares compounds with Rpn11 block; purified human 26S proteasome, Ub4-pepOG fluorescence polarization; proteasome pretreated with epoxomicin; inhibition, % at 20 µM; hit rate 29% among 1,900; AID 602318, 2012
MMP-2 inh: MMP-2 enzyme inhibition, confirmation, counter-screen for RPN11 inhibitor project, biochemical, fluorescence, single concentration; shares compounds with Rpn11 block; recombinant MMP-2, FRET peptide cleavage fluorescence; inhibition, % at 20 µM; hit rate 4% among 1,900; AID 602330, 2012;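 also: human MMP-2 activated beforehand with APMA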
Thrombin inh: bovine thrombin protease inhibition, confirmation, counter-screen for Rpn11 inhibitor project, biochemical, fluorescence polarization, single concentration; inhibition, % at 20 µM; AID 602333, 2012; shares compounds with Rpn11 block; hit rate 13% among 1,900; bovine thrombin cleavage of Ub4-pepOG;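 active = mean inhibition at least 40% at 20 µM, or signal 3 deviations below plate average, so some actives read negative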;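 also: plate controls were thrombin with DMSO for no effect and buffer wells lacking thrombin for full effect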
* = called active by the depositor; nt = not tested or not shown. Rule as the data show it, unless noted: active = inhibition above about 40%; inactive = the rest.

SMILES | PLC-gamma1 inh | PLC-beta3 inh | Rpn11 block | UCH37 DUB inh | Rpn11 confirm | MMP-2 inh | Thrombin inh
O=C(NN=Cc1ccc(-c2ccccc2[N+](=O)[O-])o1)c1cncc(Br)c1 | nt | nt | nt | 8 | nt | nt | nt
Cc1cc(C(=O)NN=Cc2ccc(-c3ccc([N+](=O)[O-])cc3Cl)o2)n[nH]1 | nt | nt | nt | 13 | nt | nt | nt
CC(=NNC(=O)c1cccnc1)c1ccc(-c2ccccc2)cc1 | nt | nt | nt | 2 | nt | nt | nt
CCOc1ccc(C(=O)Nc2cccc(-c3nc4cccnc4o3)c2)cc1Cl | nt | nt | 55* | -4 | 19 | -24 | 3
CC1Oc2ccccc2C=C1C=NNC(=O)c1ccccc1 (stereo not drawn) | nt | nt | nt | -14 | nt | nt | nt
COCCCNC(=O)c1c(N)n(N=Cc2cccs2)c2nc3ccccc3nc12 | nt | nt | nt | -391 | nt | nt | nt
CC(=O)N(c1ccc2oc(=O)sc2c1)S(=O)(=O)c1cccc2cccnc12 | -1 | -6 | 85* | -1 | 8 | 19 | -9
O=C1/C(=C/c2ccc(O)c(O)c2)Oc2cc(O)ccc21 | -192 | -245 | 86* | 3 | 49* | 4 | 30
COc1cc(C(C)=O)ccc1OCC(O)CN(CCO)Cc1ccccc1 (stereo not drawn) | 0 | -6 | 0 | 2 | nt | nt | nt
O=C(Cn1nnc(-c2ccccc2)n1)N=Nc1c(O)[nH]c2ccccc12 | 0 | 0 | 64* | 3 | -5 | 15 | -19
Cc1cccc(-n2cnc(C(=O)N/N=C\c3ccc(Br)cc3)c2)n1 | 1 | 2 | 49* | nt | -8 | -39 | -14
O=C(CCN1C(=O)/C(=C/C=C/c2ccccc2)SC1=S)Nc1nc2ccccc2s1 | 2 | -5 | 54* | nt | 32 | -14 | -51
COc1cccc(-c2cc(C(=O)Nc3cc(C)on3)no2)c1 | 1 | 3 | 59* | -3 | 31 | 32 | -7
O=C(Nc1ccc(C2=NCCN2)cc1)c1ccc(C(=O)Nc2ccc(C3=NCCN3)cc2)c([N+](=O)[O-])c1 | 2 | -3 | 73* | nt | 35 | 61* | -21
CCN(CC)c1ccc2cc(C(N)=O)c(=O)oc2c1 | -103 | -132 | 40* | -80 | 11 | -43 | 5
COC(=O)[C@@H](NC(=O)Nc1cccc(Br)c1)C(C)C | 1 | 2 | 1 | 5 | nt | nt | nt
COc1ccc(C=c2sc3nc(-c4ccccc4)c(-c4ccccc4)n3c2=O)cc1OC | nt | nt | nt | 7 | nt | nt | nt
CC(=O)C(=NNc1cccc(Cl)c1)Sc1cccc2cccnc12 | nt | nt | nt | 7 | nt | nt | nt
Cc1ccc(NC(=O)CO/N=C/c2ccc(N(C)C)cc2)cc1 | -7 | -9 | 77* | nt | 108* | -44 | 96*
COc1cccc(C(=O)NCC(=O)NN=C(C)/C=C/c2ccccc2)c1 | nt | nt | nt | 5 | nt | nt | nt
CCN1CCc2nc(NC(=O)CC(c3ccccc3)c3ccccc3)sc2C1 | -21 | -33 | 30 | 2 | nt | nt | nt
Cc1ccc2c(CN3CCC(C)CC3)cc(=O)oc2c1C | 1 | -14 | -10 | 5 | nt | nt | nt
CC(=NNC(=O)c1cccc(S(=O)(=O)N2CCCC2)c1)c1ccc(C)cc1 | nt | nt | nt | 3 | nt | nt | nt
CC(=O)Oc1ccc(-c2ccc(C(=O)NCCc3ccc(S(N)(=O)=O)cc3)cc2)cc1 | -7 | -11 | 48* | -1 | 11 | -16 | 9
CCCn1cc([C@@H]2C[C@H]3CN(Cc4cccc(Cl)c4)C(=O)[C@]34CCCN24)c(C)n1 | 1 | -4 | 13 | 3 | nt | nt | nt
SMILES | PLC-gamma1 inh | PLC-beta3 inh | Rpn11 block | UCH37 DUB inh | Rpn11 confirm | MMP-2 inh | Thrombin inh
COCc1c(C(=O)NN=Cc2ccccn2)nnn1-c1nonc1N | nt | nt | nt | -2 | nt | nt | nt
CN(C)c1ccc(/C=C/C=C2/SC(=S)N(c3ccccc3)C2=O)cc1 | -25 | -29 | 70* | 3 | 49* | -31 | 37
CC/C(=N/Nc1cccc(Cl)c1)c1cnnc(SC)n1 | 1 | 1 | 56* | nt | 4 | 0 | -23
Cc1cc(C)cc(NC(=O)C(OC(=O)c2ccc(NC(=O)CC#N)cc2)c2ccccc2)c1 (stereo not drawn) | -6 | -13 | 48* | -5 | 25 | -20 | 17
COc1ccc(CCn2c(=N)c(C(=O)NC3CCCC3)cc3c(=O)n4ccccc4nc32)cc1OC | -6 | -14 | 42* | 1 | 34 | -27 | 24
O=C1CCCN1CCCNc1nc2c(S(=O)(=O)c3ccccc3)nnn2c2ccc(Cl)cc12 | -21 | -43 | 44* | -81 | -6 | -8 | 12
Cc1ccc(OCc2nnc(N)s2)cc1 | 0 | -2 | 8 | 1 | nt | nt | nt
O=C(O)c1cccc(Cn2c(Cl)c(C=NNC(=O)c3ccco3)sc2=O)c1 | nt | nt | nt | 12 | nt | nt | nt
COc1cc(/C=N/Nc2ccc([N+](=O)[O-])cc2S(=O)(=O)N2CCOCC2)cc(OC)c1OC | 3 | 5 | 44* | nt | -5 | -4 | -16
C=CC[n+]1c(-c2ccc(OC)c(OC)c2)csc1NNC(=O)Nc1ccccc1 | -34 | -35 | 52* | 2 | -3 | 48* | 1
C/C(C=NN1CCN(Cc2ccc(C)cc2)CC1)=C/c1ccccc1 | nt | nt | nt | 0 | nt | nt | nt
Cc1cccc2sc(NNC(=O)c3cc(=O)c4ccccc4o3)nc12 | -42 | -54 | 27 | nt | nt | nt | nt
O=C(NN1C(=O)/C(=C/C=C/c2ccco2)SC1=S)c1ccncc1 | 7 | -28 | 77* | 12 | 123* | 55* | 54*
Cc1cccc2c1c1ccc3c(c1n2C)C(=O)C=CC3=O | -39 | -60 | 42* | nt | 12 | -1 | 11
FC(F)(F)c1ccc(Cl)c(NC(=S)NN=Cc2ccccc2C(F)(F)F)c1 | nt | nt | nt | 6 | nt | nt | nt
Fc1ccc(C=Nc2c(-c3ccc(F)cc3)nc3n2CCS3)cc1 | nt | nt | nt | 6 | nt | nt | nt
CCOc1cc(C=NNc2nc(=O)[nH]nc2C)ccc1O | nt | nt | nt | 18 | nt | nt | nt
CCCC1=NN2C(=N)/C(=C\c3cc(C)n(Cc4ccccc4)c3C)C(=O)N=C2S1 | -16 | -33 | 4 | -4 | nt | nt | nt
CCOc1ccc2nc(SCC(=O)c3ccc(Cl)s3)sc2c1 | 0 | -4 | 56* | 4 | -4 | -46 | 0
